The record followed here is BindingDB's records for doi:10.1016/j.bmcl.2009.03.011 (Cytrx, 2009).

Structures are written as SMILES.

Broadly, the EC50 is the concentration needed to bring the measured effect to its halfway point.

The target of the assay is T1, Heat shock factor protein 1 (Homo sapiens, UniProt Q00613).
T1 sequence (Q00613 whole entry): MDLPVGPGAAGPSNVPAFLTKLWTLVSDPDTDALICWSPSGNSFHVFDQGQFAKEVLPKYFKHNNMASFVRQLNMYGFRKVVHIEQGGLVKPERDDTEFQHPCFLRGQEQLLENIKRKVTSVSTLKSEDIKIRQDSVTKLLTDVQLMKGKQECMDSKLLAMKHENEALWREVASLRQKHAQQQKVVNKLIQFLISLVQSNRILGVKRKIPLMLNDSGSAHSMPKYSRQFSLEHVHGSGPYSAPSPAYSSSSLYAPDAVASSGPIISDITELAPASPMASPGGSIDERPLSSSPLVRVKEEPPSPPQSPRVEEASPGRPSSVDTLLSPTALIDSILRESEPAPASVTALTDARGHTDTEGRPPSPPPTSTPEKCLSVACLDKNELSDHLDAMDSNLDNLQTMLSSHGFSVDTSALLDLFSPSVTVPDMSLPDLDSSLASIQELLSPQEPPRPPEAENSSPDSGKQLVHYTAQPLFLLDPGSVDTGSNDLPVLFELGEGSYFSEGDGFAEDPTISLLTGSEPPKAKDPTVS
Kind of assay: Transcriptional activation of HSF1 in heat shock stress-induced human HeLa cells assessed as granule formation treated 1 hr before heat shock challenge measured after 2 hrs by immunocytochemical staining. The method in brief: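 HeLa cells given compound 1 h, then heat shock at 41 °C for 2 h without recovery; HSF1 immunocytochemical staining, quantified by high-content imaging. Range 0.3–80 µM, twofold dilution, 200-fold overall.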
In the case of `OC(CO/N=C(\Cl)c1nc2c(F)cccc2o1)CN1CCCCC1` (configuration not stated) [4-fluoro-N-(2-hydroxy-3-(piperidin-1-yl)propoxy)benzo[d]oxazole-2-carbimidoyl chloride], the EC50 came out at 20.2 µM.

As to `CCS(=O)(=O)c1ccc2oc(/C(Cl)=N/OCC(O)CN3CCCCC3)nc2c1` (configuration not stated) [5-(ethylsulfonyl)-N-(2-hydroxy-3-(piperidin-1-yl)propoxy)benzo[d]oxazole-2-carbimidoyl chloride], the EC50 stood at 42.9 µM.

On to `OC(CO/N=C(\Cl)c1nc2cc(Cl)ccc2o1)CN1CCCCC1` (configuration not stated) [5-chloro-N-(2-hydroxy-3-(piperidin-1-yl)propoxy)benzo[d]oxazole-2-carbimidoyl chloride], for which the EC50 stood at 20.9 µM.

Take `OC(CO/N=C(\Cl)c1nc2cc(F)ccc2o1)CN1CCCCC1` (configuration not stated) [5-fluoro-N-(2-hydroxy-3-(piperidin-1-yl)propoxy)benzo[d]oxazole-2-carbimidoyl chloride]: the EC50 came out at 51.3 µM.

For the molecule `CN(C)S(=O)(=O)c1ccc2nc(/C(Cl)=N/OCC(O)CN3CCCCC3)oc2c1` (configuration not stated) [6-(N,N-dimethylsulfamoyl)-N-(2-hydroxy-3-(piperidin-1-yl)propoxy)benzo[d]oxazole-2-carbimidoyl chloride], the EC50 was found to be 41.6 µM.

For the molecule `OC(CO/N=C(\Cl)c1nc2ccc(Cl)cc2o1)CN1CCCCC1` (configuration not stated) [6-chloro-N-(2-hydroxy-3-(piperidin-1-yl)propoxy)benzo[d]oxazole-2-carbimidoyl chloride], the half-maximal effective concentration (EC50) turned out to be 22.9 µM.

Take `OC(CO/N=C(\Cl)c1nc2ccc(F)cc2o1)CN1CCCCC1` (configuration not stated) [6-fluoro-N-(2-hydroxy-3-(piperidin-1-yl)propoxy)benzo[d]oxazole-2-carbimidoyl chloride]: the EC50 is 29.4 µM.

Take `OC(CO/N=C(\Cl)c1nc2cccc(F)c2o1)CN1CCCCC1` (configuration not stated) [7-fluoro-N-(2-hydroxy-3-(piperidin-1-yl)propoxy)benzo[d]oxazole-2-carbimidoyl chloride]: the concentration giving a half-maximal response (EC50) stood at 18.5 µM.

Take `CCCN(C[C@H](O)CO/N=C(\Cl)c1nc2ccccc2o1)C(C)C` [(S)-N-(2-hydroxy-3-(isopropyl(propyl)amino)propoxy)benzo[d]oxazole-2-carbimidoyl chloride]: the EC50 was found to be 24.1 µM.

As for `CC(C)N(CCO)CC(O)CO/N=C(\Cl)c1nc2ccccc2o1` (configuration not stated) [N-(2-hydroxy-3-((2-hydroxyethyl)(isopropyl)amino)propoxy)benzo[d]oxazole-2-carbimidoyl chloride], the concentration giving a half-maximal response (EC50) was 28.7 µM.

As to `Cc1ccc2oc(/C(Cl)=N/OCC(O)CN3CCCCC3)nc2c1` (configuration not stated) [N-(2-hydroxy-3-(piperidin-1-yl)propoxy)-5-methylbenzo[d]oxazole-2-carbimidoyl chloride], the concentration for a half-maximal effect (EC50) turned out to be 41.6 µM.

Consider `Cc1ccc2nc(/C(Cl)=N/OCC(O)CN3CCCCC3)oc2c1` (configuration not stated) [N-(2-hydroxy-3-(piperidin-1-yl)propoxy)-6-methylbenzo[d]oxazole-2-carbimidoyl chloride], for which the EC50 worked out at 31 µM.

Regarding `OC(CO/N=C(\Cl)c1nc2ccccc2o1)CN1CCCCC1` (configuration not stated) [N-(2-hydroxy-3-(piperidin-1-yl)propoxy)benzo[d]oxazole-2-carbimidoyl chloride], the EC50 came out at 41.7 µM.

In the case of `OC(CO/N=C(\Cl)c1nc2ccccc2s1)CN1CCCCC1` (configuration not stated) [N-(2-hydroxy-3-(piperidin-1-yl)propoxy)benzo[d]thiazole-2-carbimidoyl chloride], the half-maximal effective concentration (EC50) is 52.6 µM.

In the case of `OC(CO/N=C(\Cl)c1nc2c(ccc3ccccc32)o1)CN1CCCCC1` (configuration not stated) [N-(2-hydroxy-3-(piperidin-1-yl)propoxy)naphtho[1,2-d]oxazole-2-carbimidoyl chloride], the EC50 worked out at 12.1 µM.

On to `OC(CO/N=C(\Cl)c1nc2ccccc2s1)CN1CCCC1` (configuration not stated) [N-(2-hydroxy-3-(pyrrolidin-1-yl)propoxy)benzo[d]thiazole-2-carbimidoyl chloride], for which the EC50 was 62.8 µM.

For the molecule `CC1CCCC(C)N1CC(O)CO/N=C(\Cl)c1nc2ccccc2o1` (configuration not stated) [N-(3-(2,6-dimethylpiperidin-1-yl)-2-hydroxypropoxy)benzo[d]oxazole-2-carbimidoyl chloride], the EC50 stood at 32.4 µM.

As to `CC1CC(C)CN(CC(O)CO/N=C(\Cl)c2nc3ccccc3o2)C1` (configuration not stated) [N-(3-(3,5-dimethylpiperidin-1-yl)-2-hydroxypropoxy)benzo[d]oxazole-2-carbimidoyl chloride], the EC50 is 17.4 µM.

Turning to `OC(CO/N=C(\Cl)c1nc2ccccc2o1)CN1CCCC(F)C1` (configuration not stated) [N-(3-(3-fluoropiperidin-1-yl)-2-hydroxypropoxy)benzo[d]oxazole-2-carbimidoyl chloride], the half-maximal effective concentration (EC50) was 52.6 µM.

Regarding `CC(C)N(CCCF)CC(O)CO/N=C(\Cl)c1nc2ccccc2o1` (configuration not stated) [N-(3-((3-fluoropropyl)(isopropyl)amino)-2-hydroxypropoxy)benzo[d]oxazole-2-carbimidoyl chloride], the 50% effective concentration (EC50) came to 22.8 µM.

Take `CC(C)N(CC(O)CO/N=C(\Cl)c1nc2ccccc2o1)CC1CC1` (configuration not stated) [N-(3-((cyclopropylmethyl)(isopropyl)amino)-2-hydroxypropoxy)benzo[d]oxazole-2-carbimidoyl chloride]: the half-maximal effective concentration (EC50) was 12.4 µM.

On to `CCCCN(CCCC)CC(O)CO/N=C(\Cl)c1nc2ccccc2o1` (configuration not stated) [N-(3-(dibutylamino)-2-hydroxypropoxy)benzo[d]oxazole-2-carbimidoyl chloride], for which the EC50 came out at 20.9 µM.

For `CCN(CC)CC(O)CO/N=C(\Cl)c1nc2ccccc2o1` (configuration not stated) [N-(3-(diethylamino)-2-hydroxypropoxy)benzo[d]oxazole-2-carbimidoyl chloride], the EC50 came to 27.1 µM.

With `CC(C)N(CC(O)CO/N=C(\Cl)c1nc2ccccc2o1)C(C)C` (configuration not stated) [N-(3-(diisopropylamino)-2-hydroxypropoxy)benzo[d]oxazole-2-carbimidoyl chloride], the 50% effective concentration (EC50) came out at 25.5 µM.

As for `CCCN(CCC)CC(O)CO/N=C(\Cl)c1nc2ccccc2o1` (configuration not stated) [N-(3-(dipropylamino)-2-hydroxypropoxy)benzo[d]oxazole-2-carbimidoyl chloride], the EC50 turned out to be 23.9 µM.

On to `CCCN(CC)CC(O)CO/N=C(\Cl)c1nc2ccccc2o1` (configuration not stated) [N-(3-(ethyl(propyl)amino)-2-hydroxypropoxy)benzo[d]oxazole-2-carbimidoyl chloride], for which the concentration giving a half-maximal response (EC50) was 23 µM.

For `CC(C)N(CC(O)CO/N=C(\Cl)c1nc2ccccc2o1)C(C)(C)C` (configuration not stated) [N-(3-(tert-butyl(isopropyl)amino)-2-hydroxypropoxy)benzo[d]oxazole-2-carbimidoyl chloride], the EC50 came out at 16.6 µM.
